Active and inactive are the calls of the source. The rule behind the calls is not given here.
Experiments:
[1] = % bound in plasma; type: ADME, cell-free; conditions: read-out: PPB
[2] = molecular target: T1, 5-hydroxytryptamine receptor 6 (Homo sapiens, UniProt P50406); experiment: Displacement of [3H]-LSD from cloned human 5-HT6 receptor expressed in human HeLa cells; type: cell-based
Method in brief: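 Radioligand displacement of [³H]-LSD from cloned human 5-HT6 receptors stably expressed in HeLa cells; compounds tested as HCl salts; Ki values determined in triplicate.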

[3] = molecular target: T1, 5-hydroxytryptamine receptor 6; experiment: Antagonist activity at cloned human 5-HT6 receptor expressed in human HeLa cells assessed as inhibition of 5HT-induced cyclic AMP formation; type: functional, cell-based
[4] = molecular target: 5-hydroxytryptamine receptor 1B (Homo sapiens, UniProt P28222); experiment: Binding affinity to 5-HT1B receptor
[5] = molecular target: 5-hydroxytryptamine receptor 7 (Homo sapiens, UniProt P34969); experiment: Binding affinity to 5-HT7 receptor
[6] = Binding affinity to P-glycoprotein
[7] = molecular target: 5-hydroxytryptamine receptor 1D (Homo sapiens, UniProt P28221); experiment: Binding affinity to 5-HT1D receptor
[8] = molecular target: D(2) dopamine receptor (Homo sapiens, UniProt P14416); experiment: Binding affinity to dopamine D2 receptor
[9] = molecular target: T2, 5-hydroxytryptamine receptor 1A (Homo sapiens, UniProt P08908); experiment: Binding affinity to 5-HT1A receptor
T2 sequence (P08908 whole entry): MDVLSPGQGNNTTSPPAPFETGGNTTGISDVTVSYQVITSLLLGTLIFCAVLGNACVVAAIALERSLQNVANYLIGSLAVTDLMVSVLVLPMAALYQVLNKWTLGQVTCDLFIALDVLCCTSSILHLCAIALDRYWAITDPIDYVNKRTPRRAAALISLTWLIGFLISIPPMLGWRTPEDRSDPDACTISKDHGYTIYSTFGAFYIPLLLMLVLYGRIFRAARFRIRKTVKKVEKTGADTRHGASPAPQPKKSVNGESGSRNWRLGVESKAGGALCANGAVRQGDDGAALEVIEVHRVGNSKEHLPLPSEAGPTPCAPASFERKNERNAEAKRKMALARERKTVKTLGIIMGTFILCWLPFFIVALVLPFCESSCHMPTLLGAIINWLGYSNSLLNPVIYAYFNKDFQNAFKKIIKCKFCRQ

[10] = Half life in human microsomes; type: ADME, Microsome
[11] = Solubility of the compound in water; type: physicochemical
[12] = molecular target: T3, 5-hydroxytryptamine receptor 2C (Homo sapiens, UniProt P28335); experiment: Binding affinity to 5-HT2C receptor
T3 sequence (P28335 whole entry): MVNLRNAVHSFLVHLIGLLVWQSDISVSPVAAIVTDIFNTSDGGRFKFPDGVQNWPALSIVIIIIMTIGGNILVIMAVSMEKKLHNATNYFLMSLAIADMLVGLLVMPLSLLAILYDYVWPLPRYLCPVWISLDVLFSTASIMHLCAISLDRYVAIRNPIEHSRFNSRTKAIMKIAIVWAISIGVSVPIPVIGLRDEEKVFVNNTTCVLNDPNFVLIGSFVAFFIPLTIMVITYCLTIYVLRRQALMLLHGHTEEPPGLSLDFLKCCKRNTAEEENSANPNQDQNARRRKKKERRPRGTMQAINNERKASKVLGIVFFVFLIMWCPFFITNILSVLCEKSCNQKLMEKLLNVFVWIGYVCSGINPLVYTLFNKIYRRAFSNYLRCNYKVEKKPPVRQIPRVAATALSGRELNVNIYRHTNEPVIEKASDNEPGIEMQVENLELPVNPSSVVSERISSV

[13] = molecular target: T4, 5-hydroxytryptamine receptor 2B (Homo sapiens, UniProt P41595); experiment: Binding affinity to 5-HT2B receptor
[14] = molecular target: T4, 5-hydroxytryptamine receptor 2B; experiment: Agonist activity at 5-HT2B receptor at 0.1 nM to 10 uM by FLIPR assay; type: functional
[15] = Half life in rat microsomes; type: ADME, Microsome
[16] = molecular target: T5, Alpha-2A adrenergic receptor (Homo sapiens, UniProt P08913); experiment: Binding affinity to adrenergic alpha2A receptor
T5 sequence (P08913 whole entry): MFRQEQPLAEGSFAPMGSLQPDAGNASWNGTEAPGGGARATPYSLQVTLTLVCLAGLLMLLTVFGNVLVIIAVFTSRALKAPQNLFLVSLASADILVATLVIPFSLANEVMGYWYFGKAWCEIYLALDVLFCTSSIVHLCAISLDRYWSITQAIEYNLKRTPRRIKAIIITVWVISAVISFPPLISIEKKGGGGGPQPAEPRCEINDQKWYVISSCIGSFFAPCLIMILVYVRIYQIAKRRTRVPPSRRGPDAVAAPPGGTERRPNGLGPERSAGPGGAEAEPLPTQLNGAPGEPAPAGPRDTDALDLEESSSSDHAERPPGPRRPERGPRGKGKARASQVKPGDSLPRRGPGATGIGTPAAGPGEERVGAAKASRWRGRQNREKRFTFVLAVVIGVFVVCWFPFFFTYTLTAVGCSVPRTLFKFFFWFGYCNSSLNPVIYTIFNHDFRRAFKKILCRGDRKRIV

Chain of D(2) dopamine receptor (P14416 whole entry): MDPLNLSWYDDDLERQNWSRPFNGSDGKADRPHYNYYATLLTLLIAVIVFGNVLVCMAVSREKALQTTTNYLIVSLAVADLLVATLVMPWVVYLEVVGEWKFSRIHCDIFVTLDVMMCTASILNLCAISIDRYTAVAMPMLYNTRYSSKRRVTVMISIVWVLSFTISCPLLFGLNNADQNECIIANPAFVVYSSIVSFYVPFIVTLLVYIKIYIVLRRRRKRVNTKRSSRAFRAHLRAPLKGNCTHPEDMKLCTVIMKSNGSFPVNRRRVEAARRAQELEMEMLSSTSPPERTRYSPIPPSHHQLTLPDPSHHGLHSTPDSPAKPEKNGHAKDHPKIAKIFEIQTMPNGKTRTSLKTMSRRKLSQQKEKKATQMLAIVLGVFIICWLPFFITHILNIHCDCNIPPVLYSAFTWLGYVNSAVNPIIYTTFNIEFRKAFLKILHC
T1 sequence (P50406 whole entry): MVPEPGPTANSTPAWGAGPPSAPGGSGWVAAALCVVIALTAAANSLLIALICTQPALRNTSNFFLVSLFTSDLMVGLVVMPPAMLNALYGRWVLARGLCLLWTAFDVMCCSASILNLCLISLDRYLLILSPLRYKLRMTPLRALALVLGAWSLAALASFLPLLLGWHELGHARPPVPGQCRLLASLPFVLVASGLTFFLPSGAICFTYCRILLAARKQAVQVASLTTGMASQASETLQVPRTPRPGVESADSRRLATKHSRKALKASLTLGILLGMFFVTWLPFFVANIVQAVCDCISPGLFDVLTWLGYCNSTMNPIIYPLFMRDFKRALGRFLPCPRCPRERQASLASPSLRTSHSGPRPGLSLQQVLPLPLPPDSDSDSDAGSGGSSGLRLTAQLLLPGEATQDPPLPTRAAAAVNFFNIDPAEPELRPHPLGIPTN
Chain of 5-hydroxytryptamine receptor 1D (P28221 whole entry): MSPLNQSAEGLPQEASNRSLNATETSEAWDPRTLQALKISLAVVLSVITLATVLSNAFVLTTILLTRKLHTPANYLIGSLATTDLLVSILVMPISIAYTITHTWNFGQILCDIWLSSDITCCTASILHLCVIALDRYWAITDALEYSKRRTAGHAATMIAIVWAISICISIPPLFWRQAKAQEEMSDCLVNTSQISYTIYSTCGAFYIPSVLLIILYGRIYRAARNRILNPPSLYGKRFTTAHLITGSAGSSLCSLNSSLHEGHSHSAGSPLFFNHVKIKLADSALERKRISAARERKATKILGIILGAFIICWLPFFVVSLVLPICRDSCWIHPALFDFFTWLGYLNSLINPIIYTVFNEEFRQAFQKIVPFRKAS
Chain of 5-hydroxytryptamine receptor 7 (P34969 whole entry): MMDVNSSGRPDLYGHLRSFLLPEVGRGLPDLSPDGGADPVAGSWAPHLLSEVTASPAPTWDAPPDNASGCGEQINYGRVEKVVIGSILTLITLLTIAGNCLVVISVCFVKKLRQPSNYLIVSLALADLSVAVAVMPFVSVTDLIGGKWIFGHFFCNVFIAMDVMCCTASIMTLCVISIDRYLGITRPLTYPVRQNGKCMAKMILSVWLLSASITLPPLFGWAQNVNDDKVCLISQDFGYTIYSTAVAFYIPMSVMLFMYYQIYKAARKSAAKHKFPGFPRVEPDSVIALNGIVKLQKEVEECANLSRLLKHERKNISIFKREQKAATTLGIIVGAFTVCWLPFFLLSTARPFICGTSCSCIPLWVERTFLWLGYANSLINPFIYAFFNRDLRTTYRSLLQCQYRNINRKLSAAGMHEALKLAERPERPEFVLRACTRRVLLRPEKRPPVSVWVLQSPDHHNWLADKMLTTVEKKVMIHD
Chain of 5-hydroxytryptamine receptor 1B (P28222 whole entry): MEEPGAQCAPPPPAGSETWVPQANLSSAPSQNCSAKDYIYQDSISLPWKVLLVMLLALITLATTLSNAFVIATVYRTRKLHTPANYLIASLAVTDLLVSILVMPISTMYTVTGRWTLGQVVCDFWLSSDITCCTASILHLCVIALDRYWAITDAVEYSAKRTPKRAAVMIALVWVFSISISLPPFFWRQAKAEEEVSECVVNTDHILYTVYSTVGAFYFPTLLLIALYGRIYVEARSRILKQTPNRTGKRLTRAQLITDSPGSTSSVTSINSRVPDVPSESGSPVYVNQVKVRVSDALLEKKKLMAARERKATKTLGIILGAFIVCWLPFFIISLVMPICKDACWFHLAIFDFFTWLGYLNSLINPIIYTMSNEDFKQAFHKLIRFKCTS
T4 sequence (P41595 whole entry): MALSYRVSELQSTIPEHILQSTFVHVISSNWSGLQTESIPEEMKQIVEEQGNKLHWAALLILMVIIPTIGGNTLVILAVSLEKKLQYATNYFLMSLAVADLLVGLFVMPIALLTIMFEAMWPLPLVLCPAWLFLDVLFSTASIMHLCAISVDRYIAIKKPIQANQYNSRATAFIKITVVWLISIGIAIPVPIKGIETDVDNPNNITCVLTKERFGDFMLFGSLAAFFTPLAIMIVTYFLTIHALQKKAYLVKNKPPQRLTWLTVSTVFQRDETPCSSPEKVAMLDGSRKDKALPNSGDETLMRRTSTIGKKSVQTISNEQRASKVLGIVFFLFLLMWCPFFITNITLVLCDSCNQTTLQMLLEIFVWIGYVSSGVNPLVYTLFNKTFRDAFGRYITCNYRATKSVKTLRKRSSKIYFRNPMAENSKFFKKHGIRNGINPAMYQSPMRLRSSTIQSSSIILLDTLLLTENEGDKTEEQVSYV

O=S(=O)(c1cccc2ccccc12)c1n[nH]c2c(NC3CCNCC3)cccc12
fraction unbound [1]: > 0.2
Ki [2]: 30 nM

CC(C)[C@H](N)CNc1ccc2[nH]nc(S(=O)(=O)c3cccc4ccccc34)c2c1
fraction unbound [1]: > 0.2

O=S(=O)(c1cccc2ccccc12)c1n[nH]c2ccc(CN3CCNCC3)cc12
fraction unbound [1]: > 0.2
Ki [2]: 0.24 nM
IC50 [3]: 19 nM

NCCC(=O)Nc1ccc2c(S(=O)(=O)c3cccc4ccccc34)n[nH]c2c1
fraction unbound [1]: > 0.2
Ki [2]: 24 nM
IC50 [3]: 456 nM

O=C(NCCN1CCCCC1)c1ccc2[nH]nc(S(=O)(=O)c3cccc4ccccc34)c2c1
fraction unbound [1]: > 0.2
Ki [2]: 107 nM

CN(C)CCC(=O)Nc1ccc2c(S(=O)(=O)c3cccc4ccccc34)n[nH]c2c1
fraction unbound [1]: > 0.2
Ki [2]: 44 nM

O=S(=O)(c1cccc2ccccc12)c1n[nH]c2cc(NC3CCCNC3)ccc12 (stereo unspecified)
fraction unbound [1]: > 0.2
Ki [2]: 57 nM

O=S(=O)(c1cccc2ccccc12)c1n[nH]c2cccc(NC3CCNCC3)c12
fraction unbound [1]: > 0.2
Ki [2]: 2.8 nM
IC50 [3]: 56 nM

O=S(=O)(c1cccc(F)c1)c1n[nH]c2ccc(NC3CCNCC3)cc12
fraction unbound [1]: > 0.2
Ki [2]: 6.7 nM
IC50 [3]: 94 nM

COc1ccc(S(=O)(=O)c2n[nH]c3ccc(NC4CCNCC4)cc23)cc1
fraction unbound [1]: > 0.2
Ki [2]: 9.8 nM
IC50 [3]: 126 nM

O=C(Nc1ccc2c(S(=O)(=O)c3cccc4ccccc34)n[nH]c2c1)C1CCNCC1
fraction unbound [1]: > 0.2
Ki [2]: 31 nM

CCN(CC)CCC(=O)Nc1cccc2c(S(=O)(=O)c3cccc4ccccc34)n[nH]c12
fraction unbound [1]: > 0.2
Ki [2]: 27 nM
IC50 [3]: 137 nM

Cl.O=S(=O)(c1cccc(Cl)c1)c1n[nH]c2ccc(NC3CCNCC3)cc12
Ki [4]: 1660 nM
Ki [5]: 3220 nM
Activity [6]: inactive
Ki [7]: 410 nM
Ki [8]: > 5000 nM
Ki [9]: 455 nM
half-life [10]: > 30 min
fraction unbound [1]: > 0.2
Ki [2]: 1 nM
solubility [11]: > 100 µg/mL
Ki [12]: 2430 nM
Ki [13]: 155 nM
Activity [14]: inactive
half-life [15]: > 30 min
Ki [16]: > 5000 nM
IC50 [3]: 12 nM

Cl.O=S(=O)(c1ccc2ccccc2c1)c1n[nH]c2ccc(NC3CCNCC3)cc12
Ki [4]: > 5000 nM
Ki [5]: > 5000 nM
Activity [6]: inactive
Ki [7]: > 5000 nM
Ki [8]: > 5000 nM
Ki [9]: 4350 nM
half-life [10]: > 30 min
fraction unbound [1]: > 0.2
Ki [2]: 0.6 nM
solubility [11]: > 100 µg/mL
Ki [12]: > 5000 nM
Ki [13]: 675 nM
Activity [14]: inactive
half-life [15]: > 30 min
Ki [16]: > 5000 nM
IC50 [3]: 16 nM

O=C(CCN1CCCCC1)Nc1cccc2c(S(=O)(=O)c3cccc4ccccc34)n[nH]c12
fraction unbound [1]: > 0.2
Ki [2]: 24 nM

O=S(=O)(c1ccccc1)c1n[nH]c2ccc(NC3CCNCC3)cc12
fraction unbound [1]: > 0.2
Ki [2]: 3.1 nM
IC50 [3]: 125 nM

CCN(CC)CCC(=O)Nc1ccc2c(S(=O)(=O)c3cccc4ccccc34)n[nH]c2c1
fraction unbound [1]: > 0.2
Ki [2]: 65 nM

O=S(=O)(c1cccc2ccccc12)c1n[nH]c2c(NC3CCCNC3)cccc12 (stereo unspecified)
fraction unbound [1]: > 0.2
Ki [2]: 66 nM

O=S(=O)(c1ccc(Cl)cc1)c1n[nH]c2ccc(NC3CCNCC3)cc12
fraction unbound [1]: > 0.2
Ki [2]: 2.3 nM
IC50 [3]: 44 nM

O=S(=O)(c1ccc(F)cc1)c1n[nH]c2ccc(NC3CCNCC3)cc12
fraction unbound [1]: > 0.2
Ki [2]: 6.3 nM
IC50 [3]: 118 nM

NCCNCc1ccc2[nH]nc(S(=O)(=O)c3cccc4ccccc34)c2c1
fraction unbound [1]: > 0.2
Ki [2]: 12 nM
IC50 [3]: 156 nM

O=C(CCN1CCCCC1)Nc1ccc2c(S(=O)(=O)c3cccc4ccccc34)n[nH]c2c1
fraction unbound [1]: > 0.2
Ki [2]: 12 nM
IC50 [3]: 90 nM

NCCNc1cccc2c(S(=O)(=O)c3cccc4ccccc34)n[nH]c12
fraction unbound [1]: > 0.2
Ki [2]: 17 nM
IC50 [3]: 93 nM

NCCC(=O)Nc1cccc2c(S(=O)(=O)c3cccc4ccccc34)n[nH]c12
fraction unbound [1]: > 0.2
Ki [2]: 3.4 nM

Cc1cccc(S(=O)(=O)c2n[nH]c3ccc(NC4CCNCC4)cc23)c1
fraction unbound [1]: > 0.2
Ki [2]: 0.8 nM
IC50 [3]: 19 nM

CN(C)CCC(=O)Nc1cccc2c(S(=O)(=O)c3cccc4ccccc34)n[nH]c12
fraction unbound [1]: > 0.2
Ki [2]: 4.8 nM
IC50 [3]: 137 nM

CC(C)c1ccc(S(=O)(=O)c2n[nH]c3ccc(NC4CCNCC4)cc23)cc1.Cl
Ki [4]: 2730 nM
Ki [5]: > 5000 nM
Activity [6]: inactive
Ki [7]: 1500 nM
Ki [8]: > 5000 nM
Ki [9]: 859 nM
half-life [10]: > 30 min
fraction unbound [1]: > 0.2
Ki [2]: 1 nM
solubility [11]: > 100 µg/mL
Ki [12]: 1770 nM
Ki [13]: 1760 nM
Activity [14]: inactive
half-life [15]: > 30 min
Ki [16]: > 5000 nM
IC50 [3]: 14 nM

O=S(=O)(c1cccc2ccccc12)c1n[nH]c2ccc(NC3CCCNC3)cc12 (stereo unspecified)
fraction unbound [1]: > 0.2
Ki [2]: 1.7 nM
IC50 [3]: 95 nM

O=C(Nc1cccc2c(S(=O)(=O)c3cccc4ccccc34)n[nH]c12)C1CCCNC1 (stereo unspecified)
fraction unbound [1]: > 0.2
Ki [2]: 9.8 nM
IC50 [3]: 48 nM

NCCNc1ccc2c(S(=O)(=O)c3cccc4ccccc34)n[nH]c2c1
fraction unbound [1]: > 0.2
Ki [2]: 17 nM
IC50 [3]: 87 nM

O=S(=O)(c1cccc2ccccc12)c1n[nH]c2cccc(NC3CCCNC3)c12 (stereo unspecified)
fraction unbound [1]: > 0.2
Ki [2]: 4.2 nM
IC50 [3]: 88 nM

O=S(=O)(c1cccc2ccccc12)c1n[nH]c2c(NCC3CCNCC3)cccc12
fraction unbound [1]: > 0.2
Ki [2]: 17 nM
IC50 [3]: 87 nM

O=C(Nc1cccc2c(S(=O)(=O)c3cccc4ccccc34)n[nH]c12)C1CCNCC1
fraction unbound [1]: > 0.2
Ki [2]: 28 nM

O=S(=O)(c1ccc(C(F)(F)F)cc1)c1n[nH]c2ccc(NC3CCNCC3)cc12
fraction unbound [1]: > 0.2
Ki [2]: 1.5 nM
IC50 [3]: 27 nM

CN(C)CCNC(=O)c1ccc2[nH]nc(S(=O)(=O)c3cccc4ccccc34)c2c1
fraction unbound [1]: > 0.2
Ki [2]: 2.9 nM
IC50 [3]: 103 nM

CC(N)CNc1ccc2[nH]nc(S(=O)(=O)c3cccc4ccccc34)c2c1 (stereo unspecified)
fraction unbound [1]: > 0.2
Ki [2]: 1.4 nM
IC50 [3]: 30 nM

CN(C)CCN(C)Cc1ccc2[nH]nc(S(=O)(=O)c3cccc4ccccc34)c2c1
fraction unbound [1]: > 0.2
Ki [2]: 14 nM
IC50 [3]: 91 nM

NCCNc1ccc2[nH]nc(S(=O)(=O)c3cccc4ccccc34)c2c1
fraction unbound [1]: > 0.2
Ki [2]: 6.7 nM
IC50 [3]: 13 nM

O=S(=O)(c1cccc2ccccc12)c1n[nH]c2cc(NC3CCNCC3)ccc12
fraction unbound [1]: > 0.2
Ki [2]: 53 nM

O=S(=O)(c1cccc2ccccc12)c1n[nH]c2cccc(NCC3CCNCC3)c12
fraction unbound [1]: > 0.2
Ki [2]: 9.5 nM
IC50 [3]: 21 nM

O=S(=O)(c1cccc2ccccc12)c1n[nH]c2cc(NCC3CCNCC3)ccc12
fraction unbound [1]: > 0.2
Ki [2]: 44 nM

O=S(=O)(c1cccc2ccccc12)c1n[nH]c2ccc(NCC3CCNCC3)cc12
fraction unbound [1]: > 0.2
Ki [2]: 3.5 nM
IC50 [3]: 174 nM
